{"data": "Measurements collected from several papers", "target": "Serine/threonine-protein kinase SBK1 (SBK1, Homo sapiens, UniProt Q52WX2)", "note": "Lines come from different studies, so protocols differ."}
{"Compound": "COc1cnc(Nc2cccc(S(N)(=O)=O)c2)nc1N1CCN(c2ccccc2)CC1", "observed": "binding", "method": "competition with immobilised ligand", "tested at": "1 µM", "remaining binding [%]": 96}
{"Compound": "COc1ccnn2ncc(-c3ccnc(N(C)C)n3)c12", "observed": "binding", "tested at": "1 µM", "remaining binding [%]": 100}
{"Compound": "C[C@H](c1cccc(C#N)c1)n1cc(Cl)cc(C(N)=O)c1=N", "observed": "cell-free assay", "method": "competition with immobilised ligand", "tested at": "1 µM", "remaining binding [%]": 83}
{"Compound": "Cc1cnc(Nc2ccc(C(=O)N3CCC(N4CCCC4)CC3)cc2)nc1-c1cc2ccccc2s1", "observed": "binding", "method": "competition with immobilised ligand", "tested at": "1 µM", "remaining binding [%]": 51}
{"Compound": "N[C@@H]1CCN(c2nccc(-c3cnn4ncccc34)n2)C1", "observed": "binding", "tested at": "1 µM", "remaining binding [%]": 94}
{"Compound": "O=C(NCC1CCOCC1)c1n[nH]cc1NC(=O)c1c(F)cccc1F", "observed": "binding", "method": "competition with immobilised ligand", "tested at": "1 µM", "remaining binding [%]": 70}
{"Compound": "CCC(=O)N[C@H]1CC[C@@H](C(=O)N(C)c2ccc(-c3nc4ccccc4o3)cc2)C1", "observed": "cell-free assay", "method": "competition with immobilised ligand", "tested at": "1 µM", "remaining binding [%]": 94}
{"Compound": "COc1cnc(Nc2cccc(S(N)(=O)=O)c2)nc1N1CCN(c2ccccc2)C(=O)C1", "observed": "binding", "method": "competition with immobilised ligand", "tested at": "1 µM", "remaining binding [%]": 61}
{"Compound": "CCCCN(CCCC)C(=O)CN1C[C@H](c2cc(OC)c3c(c2)OCO3)[C@@H](C(=O)O)[C@@H]1CC(C)(C)CCC", "observed": "cell-free assay", "method": "competition with immobilised ligand", "tested at": "1 µM", "remaining binding [%]": 76.5}
{"Compound": "F[C@@H]1CCN(c2nccc(-c3cnn4ncccc34)n2)C1", "observed": "binding", "tested at": "1 µM", "remaining binding [%]": 100}
{"Compound": "CC(=O)c1c(NS(C)(=O)=O)c2cc(-c3ccc(Cl)cc3)c(-c3ccc(Cl)cc3Cl)nc2n(C)c1=O", "observed": "cell-free assay", "method": "competition with immobilised ligand", "tested at": "1 µM", "remaining binding [%]": 77}
{"Compound": "O=C(c1ccc(Nc2ncc(Cl)c(-c3ccc(Cl)s3)n2)cc1)N1CCC(N2CCCC2)CC1", "observed": "binding", "method": "competition with immobilised ligand", "tested at": "1 µM", "remaining binding [%]": 48}
{"Compound": "COc1ncc2cc3ccccc3nc2c1C#N", "observed": "cell-free assay", "method": "competition with immobilised ligand", "tested at": "5 µM", "remaining binding [%]": 82}
{"Compound": "CN(C)c1nccc(-c2cnn3ncccc23)n1", "observed": "binding", "tested at": "1 µM", "remaining binding [%]": 100}
{"Compound": "CCN1CCN(Cc2ccc(C(=O)Nc3ccc(C)c(Oc4ccc5c(c4)CC(=O)N5)c3)cc2C(F)(F)F)CC1", "observed": "binding", "method": "competition with immobilised ligand", "tested at": "1 µM", "remaining binding [%]": 76}
{"Compound": "C[C@H]1CCN(c2nccc(-c3cnn4ncccc34)n2)C1", "observed": "binding", "tested at": "1 µM", "remaining binding [%]": 78}
{"Compound": "CCOC(=O)c1cc2cc(-c3cc(C(=O)NCc4ccc(C(=O)O)cc4)nn3C)ccc2[nH]1", "observed": "cell-free assay", "method": "competition with immobilised ligand", "tested at": "0.1 µM", "remaining binding [%]": 90}
{"Compound": "CN(c1nccc(-c2cnn3ncccc23)n1)C1CC1", "observed": "binding", "tested at": "1 µM", "remaining binding [%]": 100}
{"Compound": "O=C(NCc1ncc(C(F)(F)F)cc1Cl)c1ccc2c(c1)C1(CCS(=O)(=O)CC1)[C@H](C1CC1)N2S(=O)(=O)c1ccc(F)cc1", "observed": "cell-free assay", "method": "competition with immobilised ligand", "tested at": "1 µM", "remaining binding [%]": 97}
{"Compound": "CN(C)c1ncc(F)c(-c2cnn3ncccc23)n1", "observed": "binding", "tested at": "1 µM", "remaining binding [%]": 66}
{"Compound": "CO[C@@H](C)c1c(Nc2ccc([C@H](N(C)C(=O)C3CCS(=O)(=O)CC3)C(F)(F)F)cc2)cnc2cc(Cl)nn12", "observed": "cell-free assay", "method": "competition with immobilised ligand", "tested at": "1 µM", "remaining binding [%]": 100}
{"Compound": "O=C(c1ccc(Nc2ncc(Cl)c(-c3cc4ccccc4s3)n2)cc1)N1CCC(N2CCCC2)CC1", "observed": "binding", "method": "competition with immobilised ligand", "tested at": "1 µM", "remaining binding [%]": 52}
